{"source": "paper PMC2577561", "about": "(Bioorganic & medicinal chemistry, 2008)", "key": {"[1]": {"system": "CFTR", "conditions": "read-out: IC50, block of CFTR chloride conductance; full block; cited from earlier work"}, "[2]": {"system": "cholera toxin-induced intestinal fluid secretion", "conditions": "in vivo; cited from earlier work"}, "[3]": {"conditions": "cited from earlier work"}, "[4]": {"experiment": "Solubility in phosphate buffered saline by LC/MS", "format": "physicochemical", "conditions": "for Increase of water solubility compared with CFTRinh-172: in saline", "procedure,_shortened": "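Saturated solution made by adding DMSO stock to phosphate buffered saline (final DMSO 2%). Sonicated 5 min at 25 °C, shaken 1 h at room temperature, then centrifuged at 15 000 rpm for 1 h. Supernatant quantified by LC/MS peak area against per-compound standard curves (1–15 or 1–100 μM, linear r > 0.998).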"}, "[5]": {"system": "FRT cells", "experiment": "Cytotoxicity, crystal violet staining", "format": "cell-based", "conditions": "50 μM, 48 h, crystal violet staining vs vehicle-treated cultures", "procedure,_shortened": "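Confluent FRT monolayers exposed to test compound for 2 days, washed 3 times, fixed for 30 min and stained with 0.5% crystal violet for 10 min. Dye extracted in Sorenson's buffer (0.1 M sodium citrate, 50% ethanol, pH 4.2) and read at 650 nm absorbance. Percent staining from 8 wells per test, referenced to cell-free blanks and vehicle-treated cells.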"}, "[6]": {"system": "MDCK cell model", "conditions": "cited from earlier work"}, "[7]": {"molecular_target": "human wildtype CFTR (Homo sapiens, UniProt P13569)", "sequence (P13569 whole entry)": "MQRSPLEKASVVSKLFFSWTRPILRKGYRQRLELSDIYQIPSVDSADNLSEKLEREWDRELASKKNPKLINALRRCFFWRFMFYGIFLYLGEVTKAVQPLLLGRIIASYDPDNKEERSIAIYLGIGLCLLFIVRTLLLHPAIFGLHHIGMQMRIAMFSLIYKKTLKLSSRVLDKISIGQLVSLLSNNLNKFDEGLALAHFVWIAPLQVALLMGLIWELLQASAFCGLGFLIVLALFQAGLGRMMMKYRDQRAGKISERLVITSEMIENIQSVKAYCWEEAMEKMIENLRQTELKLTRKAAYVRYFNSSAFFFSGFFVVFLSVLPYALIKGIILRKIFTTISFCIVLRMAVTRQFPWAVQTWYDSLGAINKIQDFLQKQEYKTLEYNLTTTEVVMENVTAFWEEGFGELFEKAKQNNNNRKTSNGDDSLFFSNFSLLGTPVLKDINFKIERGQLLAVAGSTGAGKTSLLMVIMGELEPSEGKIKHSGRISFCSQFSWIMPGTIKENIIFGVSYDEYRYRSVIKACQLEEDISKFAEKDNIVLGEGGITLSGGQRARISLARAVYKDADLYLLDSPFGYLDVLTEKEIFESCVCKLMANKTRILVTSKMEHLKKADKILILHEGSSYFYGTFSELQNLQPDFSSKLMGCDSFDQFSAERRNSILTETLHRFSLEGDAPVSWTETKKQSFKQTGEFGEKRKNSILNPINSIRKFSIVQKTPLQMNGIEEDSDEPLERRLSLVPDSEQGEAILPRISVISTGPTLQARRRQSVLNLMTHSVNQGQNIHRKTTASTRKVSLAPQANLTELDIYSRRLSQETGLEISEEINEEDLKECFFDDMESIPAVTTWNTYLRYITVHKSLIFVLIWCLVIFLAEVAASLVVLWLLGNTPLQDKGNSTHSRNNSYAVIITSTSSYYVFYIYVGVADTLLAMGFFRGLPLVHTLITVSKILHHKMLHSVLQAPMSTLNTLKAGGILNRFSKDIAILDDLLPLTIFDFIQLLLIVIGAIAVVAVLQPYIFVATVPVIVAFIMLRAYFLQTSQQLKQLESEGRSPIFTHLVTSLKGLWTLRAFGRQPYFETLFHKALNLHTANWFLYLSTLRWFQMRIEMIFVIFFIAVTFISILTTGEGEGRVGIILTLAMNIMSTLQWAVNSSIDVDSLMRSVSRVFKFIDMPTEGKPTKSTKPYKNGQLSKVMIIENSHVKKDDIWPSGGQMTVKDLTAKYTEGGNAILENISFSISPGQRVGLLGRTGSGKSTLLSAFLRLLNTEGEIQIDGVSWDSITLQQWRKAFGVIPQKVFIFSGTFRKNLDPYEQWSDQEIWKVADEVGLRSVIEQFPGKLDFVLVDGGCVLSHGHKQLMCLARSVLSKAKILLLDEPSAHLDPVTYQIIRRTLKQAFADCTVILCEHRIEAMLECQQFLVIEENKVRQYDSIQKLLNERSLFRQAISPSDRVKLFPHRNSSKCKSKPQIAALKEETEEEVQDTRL", "experiment": "Short-circuit current measurement of CFTR inhibition", "format": "cell-based", "conditions": "for CFTR inhibition activity (in words): short-circuit current, statements in running text; for IC50 (μM) / IC50: FRT cells expressing human wildtype CFTR; for IC50: IC50 (μM)", "procedure,_shortened": "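FRT cells stably expressing human wildtype CFTR, grown on 1 cm2 filters to >1,000 Ω.cm2. Basolateral membrane permeabilized with amphotericin B (250 μg/ml, 30 min). Basolateral buffer in mM: 130 NaCl, 10 Na-HEPES, 10 glucose, pH 7.3. Apical side had 65 mM NaCl swapped for gluconate, giving a Cl− gradient. 37 °C, 95% O2/5% CO2. CFTR activated with 100 μM CPT-cAMP, then inhibitor added at stepped concentrations. Voltage-clamped apical current recorded; IC50 fitted.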"}, "[8]": {"conditions": "Table 1, variations in Rings A and C"}, "[9]": {"conditions": "Table 2, variations in Ring B and Linkers 1 and 2"}}, "note": "Several values for one entry are separate records, joined by “and”; a condition that tells them apart may be missing. Identical values can stand only once."}
{"smiles": "O=C(O)c1ccc(/C=C2\\SC(=S)N(c3cccc(C(F)(F)F)c3)C2=O)cc1", "note": "[Compound 5, 4-[[4-Oxo-2-thioxo-3-[3-(trifluoromethyl)phenyl]-5-thiazolidinylidene]methyl]benzoic acid]", "values": [{"measurement": "IC50", "setting": "[1]", "result": "< 0.5", "unit": "µM"}, {"measurement": "Cholera toxin-induced intestinal fluid secretion", "setting": "[2]", "result": "efficacy in reducing cholera toxin-induced intestinal fluid secretion"}, {"measurement": "Excretion and metabolism (in words)", "setting": "[3]", "result": "renal excretion with minimal metabolism"}, {"measurement": "Toxicity (in words)", "setting": "[3]", "result": "low toxicity"}]}
{"smiles": "O=C1/C(=C/c2ccc(-c3nn[nH]n3)cc2)SC(=S)N1c1cccc(C(F)(F)F)c1", "note": "[Compound 6, 5-[[4-(2H-Tetrazol-5-yl)phenyl]methylene]-2-thioxo-3-[3-(trifluoromethyl)phenyl]-4-thiazolidinone]", "values": [{"measurement": "Increase of water solubility compared with CFTRinh-172", "setting": "[4]; listed as Tetrazolo-172", "result": "> 10 fold and 11 fold"}, {"measurement": "% Cell viability", "setting": "[5]", "result": "reduced"}, {"measurement": "Prevention of cyst formation", "setting": "[6]", "result": "substantially better than by CFTRinh-172"}]}
{"smiles": "O=C(O)c1ccc(/C=C2\\SC(=S)N(c3ccc(F)c(C(F)(F)F)c3)C2=O)cc1", "note": "[Compound 8]", "values": [{"measurement": "CFTR inhibition activity (in words)", "setting": "[7]", "result": "intermediate activity"}]}
{"smiles": "O=C(O)c1cccc(/C=C2\\SC(=S)N(c3ccc(F)c(C(F)(F)F)c3)C2=O)c1", "note": "[Compound 11]", "values": [{"measurement": "CFTR inhibition activity (in words)", "setting": "[7]", "result": "intermediate activity"}]}
{"smiles": "Cc1cccc(N2C(=O)/C(=C/c3ccc(C(=O)O)cc3)SC2=S)c1", "note": "[Compound 12]", "values": [{"measurement": "CFTR inhibition activity (in words)", "setting": "[7]", "result": "less active"}]}
{"smiles": "O=C1/C(=C/c2cc(Br)c(O)c(Br)c2)SC(=S)N1c1cccc(C(F)(F)F)c1", "note": "[Compound 14]", "values": [{"measurement": "CFTR inhibition activity (in words)", "setting": "[7]", "result": "modest inhibition activity"}]}
{"smiles": "O=C1/C(=C/c2cc(Br)c(O)c(Br)c2O)SC(=S)N1c1cccc(C(F)(F)F)c1", "note": "[Compound 15]", "values": [{"measurement": "CFTR inhibition activity (in words)", "setting": "[7]", "result": "modest inhibition activity"}]}
{"smiles": "Cc1c(N2C(=O)/C(=C/c3ccc(C(=O)O)cc3)SC2=S)cccc1C(F)(F)F", "note": "[Compound 18, 4-[[4-Oxo-2-thioxo-3-[2-methyl-3-(trifluoromethyl)phenyl]-5-thiazolidinylidene]methyl] benzoic acid]", "values": [{"measurement": "% Cell viability", "setting": "[5]", "result": "reduced"}]}
{"smiles": "O=C(O)c1ccc(/C=C2\\SC(=S)N(c3ccc(Cl)c(C(F)(F)F)c3)C2=O)cc1", "note": "[Compound 24]", "values": [{"measurement": "CFTR inhibition activity (in words)", "setting": "[7]", "result": "greatly reduced activity"}]}
{"smiles": "O=C(O)c1ccc(/C=C2\\SC(=S)N(c3cc(C(F)(F)F)ccc3Cl)C2=O)cc1", "note": "[Compound 30]", "values": [{"measurement": "CFTR inhibition activity (in words)", "setting": "[7]", "result": "greatly reduced activity"}]}
{"smiles": "O=C(O)COc1cccc(/C=C2\\SC(=S)N(c3cccc(C(F)(F)F)c3)C2=O)c1", "note": "[Compound 36]", "values": [{"measurement": "CFTR inhibition activity (in words)", "setting": "[7]", "result": "substantially reduced CFTR inhibition"}]}
{"smiles": "O=C1/C(=C/c2ccc(O)c(O)c2)SC(=S)N1c1cccc(C(F)(F)F)c1", "note": "[Compound 38]", "values": [{"measurement": "IC50 (μM)", "setting": "[7]; [8]", "result": "Inactive"}]}
{"smiles": "COc1c(Br)cc(/C=C2\\SC(=S)N(c3cccc(C(F)(F)F)c3)C2=O)c(O)c1Br", "note": "[Compound 39]", "values": [{"measurement": "IC50 (μM)", "setting": "[7]; [8]", "result": "Inactive"}]}
{"smiles": "COc1cc(Br)ccc1/C=C1\\SC(=S)N(c2cccc(C(F)(F)F)c2)C1=O", "note": "[Compound 40]", "values": [{"measurement": "IC50 (μM)", "setting": "[7]; [8]", "result": "Inactive"}]}
{"smiles": "COc1ccc(/C=C2\\SC(=S)N(c3cccc(C(F)(F)F)c3)C2=O)cc1", "note": "[Compound 41]", "values": [{"measurement": "IC50 (μM)", "setting": "[7]; [8]", "result": "Inactive"}]}
{"smiles": "NC(=O)c1ccc(/C=C2\\SC(=S)N(c3cccc(C(F)(F)F)c3)C2=O)cc1", "note": "[Compound 42]", "values": [{"measurement": "IC50 (μM)", "setting": "[7]; [8]", "result": "Inactive"}]}
{"smiles": "O=C(NCCO)c1ccc(/C=C2\\SC(=S)N(c3cccc(C(F)(F)F)c3)C2=O)cc1", "note": "[Compound 43]", "values": [{"measurement": "IC50 (μM)", "setting": "[7]; [8]", "result": "Inactive"}]}
{"smiles": "NCCNC(=O)c1ccc(/C=C2\\SC(=S)N(c3cccc(C(F)(F)F)c3)C2=O)cc1", "note": "[Compound 44]", "values": [{"measurement": "IC50 (μM)", "setting": "[7]; [8]", "result": "Inactive"}]}
{"smiles": "CCOC(=O)c1ccc(/C=C2\\SC(=S)N(c3cccc(C(F)(F)F)c3)C2=O)cc1", "note": "[Compound 45]", "values": [{"measurement": "IC50 (μM)", "setting": "[7]; [8]", "result": "Inactive"}]}
{"smiles": "CC(=O)OCOC(=O)c1ccc(/C=C2\\SC(=S)N(c3cccc(C(F)(F)F)c3)C2=O)cc1", "note": "[Compound 46]", "values": [{"measurement": "IC50 (μM)", "setting": "[7]; [8]", "result": "Inactive"}]}
{"smiles": "O=C(O)c1ccc(/C=C2\\SC(=S)N(Cc3cccc(C(F)(F)F)c3)C2=O)cc1", "note": "[Compound 47, 4-[[4-Oxo-2-thioxo-3-[(3-(trifluoromethyl)phenyl)methyl]-5-thiazolidinylidene]methyl] benzoic acid]", "values": [{"measurement": "IC50 (μM)", "setting": "[7]; [9]", "result": "Inactive"}]}
{"smiles": "O=C(O)c1ccc(/C=C2\\SC(=O)N(c3cccc(C(F)(F)F)c3)C2=O)cc1", "note": "[Compound 48, 4-[[3-[3-(trifluoromethyl)phenyl]-2,4-dioxo-5-thiazolidinylidene]methyl]benzoic acid]", "values": [{"measurement": "Reduction of CFTR inhibition potency compared with CFTRinh-172", "setting": "[7]; short-circuit current assays", "result": 3.6, "unit": "fold"}, {"measurement": "Increase of water solubility compared with CFTRinh-172", "setting": "[4]", "result": "~ 25 fold"}]}
{"smiles": "O=C(O)c1ccc(NC2=C(Cl)C(=O)N(c3cccc(C(F)(F)F)c3)C2=O)cc1", "note": "[Compound 50]", "values": [{"measurement": "CFTR inhibition activity (in words)", "setting": "[7]", "result": "weak activity"}]}
{"smiles": "O=C(O)c1ccc(SC2CC(=O)N(c3cccc(C(F)(F)F)c3)C2=O)cc1", "note": "(stereo not drawn) [Compound 51, 4-[[2,5-dioxo-1-[3-(trifluoromethyl)phenyl]-3-pyrrolidinyl]thio]-benzoic acid]", "values": [{"measurement": "CFTR inhibition activity (in words)", "setting": "[7]", "result": "moderate activity"}]}
{"smiles": "O=C(O)c1ccc(NC(=S)C2SC(=S)N(c3cccc(C(F)(F)F)c3)C2=O)cc1", "note": "(stereo not drawn) [Compound 52, 4-Oxo-[(3-trifluoromethyl)phenyl]-2-thioxo-N-[4-(carboxy)phenyl]-5-thiazolidinethio carboxamide]", "values": [{"measurement": "Water solubility (in words)", "setting": "[4]", "result": "highly water soluble"}]}
{"smiles": "O=C(O)c1ccc(NC(=S)C2SC(=S)N(c3cccc(C(F)(F)F)c3)C2=O)cc1O", "note": "(stereo not drawn) [Compound 53, 4-Oxo-[(3-trifluoromethyl)phenyl]-2-thioxo-N-[(4-carboxy-3-hydroxy)phenyl]-5-thiazolidinethiocarboxamide]", "values": [{"measurement": "IC50", "setting": "[7]; [9]", "result": 11, "unit": "µM"}, {"measurement": "Water solubility (in words)", "setting": "[4]", "result": "highly water soluble"}]}
{"smiles": "O=C1C(C(=S)Nc2ccc(S(=O)(=O)O)cc2)SC(=S)N1c1cccc(C(F)(F)F)c1", "note": "(stereo not drawn) [Compound 54]", "values": [{"measurement": "IC50", "setting": "[7]; [9]", "result": 25, "unit": "µM"}]}
{"smiles": "O=C(O)c1ccc(Nc2nc(-c3cccc(C(F)(F)F)c3)cs2)cc1", "note": "[Compound 59]", "values": [{"measurement": "CFTR inhibition activity (in words)", "setting": "[7]", "result": "weakly active"}]}
{"smiles": "O=C(O)c1cc(Nc2nc(-c3cccc(C(F)(F)F)c3)cs2)ccc1O", "note": "[Compound 60]", "values": [{"measurement": "CFTR inhibition activity (in words)", "setting": "[7]", "result": "weakly active"}]}
{"smiles": "O=C(O)c1ccc(Nc2nnc(-c3cccc(C(F)(F)F)c3)s2)cc1", "note": "[Compound 64, 4-[(5-(3-Trifluoromethylphenyl)-1,3,4-thiadiazol-2-yl)amino]-benzoic acid]", "values": [{"measurement": "IC50 (μM)", "setting": "[7]; [9]", "result": "Inactive"}]}
{"smiles": "O=C(O)c1ccc(-n2cc(-c3cccc(C(F)(F)F)c3)nn2)cc1", "note": "[Compound 68, 4-[4-[3-(trifluoromethyl)phenyl]-1H-1,2,3-triazol-1-yl]-benzoic acid]", "values": [{"measurement": "IC50 (μM)", "setting": "[7]; [9]", "result": "Inactive"}]}
{"smiles": "O=C(O)c1ccc(-n2cc(-c3ccc(C(F)(F)F)cc3)nn2)cc1", "note": "[Compound 69]", "values": [{"measurement": "IC50 (μM)", "setting": "[7]; [9]", "result": "Inactive"}]}
